Results collected from several papers.
Cell line: MV4-11
Effect on: cell growth or viability

With `CC(C)C[C@H](NC(=O)[C@H](Cc1ccccc1)NC(=O)c1cnccn1)B(O)O` the IC50 was 3.9 nM (ATP luminescence).
`CC(C)Nc1ccnc(Nc2ccc(C(N)=O)cc2)n1` has an EC50 of 2530 nM (ATP luminescence; 72 h).
For `C/C(=N\NC(=O)c1cccc(S(=O)(=O)N2CCN(C)CC2)c1)c1cc(Cl)ccc1O`, the EC50 was 886 nM (resazurin; 96 h).
`COc1cc2nccc(Oc3ccc(NC(=O)C4(C(=O)Nc5ccc(F)cc5)CC4)cc3)c2cc1OC` has an IC50 of 12 nM (trypan blue; 72 h).
The EC50 of `c1cc(Nc2nccc(NC3CCCCC3)n2)cc(-n2ccnc2)c1` is reported as 58 nM (ATP luminescence; 72 h).
For `COc1cc(-c2ncn(/C=C\C(=O)OC(C)C)n2)cc(C(F)(F)F)c1`, the IC50 was 28 nM (72 h).
For `CCNc1ccnc(Nc2cccc(-c3cccnc3)c2)n1`, the EC50 was 35 nM (ATP luminescence; 72 h).
The EC50 of `N[C@H]1CC[C@H](N[C@@H]2C[C@H]2c2ccccc2)CC1` is reported as 0.1 nM (resazurin; 96 h).
The IC50 of `Nc1nc(Nc2ccc3c(c2)CC[C@@H](N2CCCC2)CC3)nn1-c1cc2c(nn1)-c1ccccc1CCC2` is reported as 247 nM (trypan blue; 72 h).
For `N[C@@H](CC(=O)N1CCN(C(c2ccc(F)cc2)c2ccc(F)cc2)CC1)C(=O)N1Cc2ccccc2C1`, the IC50 was 1480 nM (ATP luminescence; 24 h).
`Cc1ncsc1-c1ccc(CNC(=O)[C@@H]2C[C@H](O)CN2C(=O)[C@@H](NC(=O)C2(F)CC2)C(C)(C)C)c(OCCc2ccc(CN3CCN(c4cc(-c5ccccc5O)nnc4N)CC3)cc2)c1` has an IC50 of 1700 nM (ATP luminescence; 7 days).
With `COC(=O)[C@H](C)Nc1ccnc(Nc2cccc(-c3cccnc3)c2)n1` the EC50 was greater than 8000 nM (ATP luminescence; 72 h).
For `CC(C)[C@H](N)C(=O)N1CCC[C@H]1B(O)O`, the IC50 was 78 nM (ATP luminescence; 48 h).
With `Cc1ccc(NC(=O)NCc2ccc3c(c2)CN(C2CCC(=O)NC2=O)C3=O)cc1Cl` (stereo not shown) the EC50 was 0.026 nM (ATP luminescence).
The EC50 of `CC(C)Nc1ccnc(Nc2ccc(-c3ccccc3)cc2)n1` is reported as 11900 nM (ATP luminescence; 72 h).
For `COc1ccc(-c2c(-c3ccc(C#N)c(F)c3)nc(N3CCC(N)CC3)n(C)c2=O)cc1F`, the EC50 was 2.9 nM (resazurin; 96 h).
